Laboratory results taken from ChEMBL document CHEMBL5120929, “Inhibitor Screen Identifies Covalent Inhibitors of the Protein Histidine Phosphatase PHPT1” (ACS Med Chem Lett, 2022).
Activity calls are given as the source filed them. The rule behind the calls is not given here.

Key:
[1] = target: T1, 14 kDa phosphohistidine phosphatase (Homo sapiens, UniProt Q9NRX4); test: Inhibition of PHPT1 (unknown origin) using DiFMUP as fluorogenic substrate incubated for 30 mins followed by substrate addition and measured every 60 seconds for 30 mins by fluorogenic assay
T1 sequence (Q9NRX4 whole entry): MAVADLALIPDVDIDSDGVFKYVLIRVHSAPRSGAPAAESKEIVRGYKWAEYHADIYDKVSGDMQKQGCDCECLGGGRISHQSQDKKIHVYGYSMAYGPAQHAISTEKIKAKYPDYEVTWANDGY

[2] = target: T2, 14 kDa phosphohistidine phosphatase (Homo sapiens) (UniProt Q9NRX4); test: Mixed inhibition of PHPT1 (unknown origin) assessed as change in Km and Vmax at above 150 uM using DifMUP as substrate by Michaelis-Menten based analysis
T2 sequence (whole entry): T1 sequence (Q9NRX4 whole entry)

[3] = target: T2, 14 kDa phosphohistidine phosphatase (Homo sapiens); test: Competitive inhibition of PHPT1 (unknown origin) assessed as change in Km and Vmax at below 150 uM using DifMUP as substrate by Michaelis-Menten based analysis
[4] = target: T1, 14 kDa phosphohistidine phosphatase; test: Inhibition of PHPT1 (unknown origin) assessed as inhibition constant measured up to 100 uM incubated up to 30 mins using DiFMUP as fluorogenic substrate by fluorogenic assay
Summary of the method: (§1)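 Kinetics of time-dependent PHPT1 inactivation in the fluorogenic activity assay. Observed inactivation rate constants (kobs) were plotted against inhibitor concentration to obtain kinact and KI.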

[5] = target: T2, 14 kDa phosphohistidine phosphatase (Homo sapiens); test: Time dependent inhibition of PHPT1 (unknown origin) at 10 uM using DiFMUP as fluorogenic substrate preincubated for 15 to 120 mins followed by substrate addition and measured for 30 mins by fluorogenic assay; details: time 45-150 min, TDE = time-dependent effect
[6] = target: T3, Mediator of RNA polymerase II transcription subunit 25 (Homo sapiens, UniProt Q71SY5); test: Inhibition of Med25 transcriptional activation in human MCF-7 cells by fluorescence polarization assay; type: cell-based; details: mcf7
T3 sequence (Q71SY5 whole entry): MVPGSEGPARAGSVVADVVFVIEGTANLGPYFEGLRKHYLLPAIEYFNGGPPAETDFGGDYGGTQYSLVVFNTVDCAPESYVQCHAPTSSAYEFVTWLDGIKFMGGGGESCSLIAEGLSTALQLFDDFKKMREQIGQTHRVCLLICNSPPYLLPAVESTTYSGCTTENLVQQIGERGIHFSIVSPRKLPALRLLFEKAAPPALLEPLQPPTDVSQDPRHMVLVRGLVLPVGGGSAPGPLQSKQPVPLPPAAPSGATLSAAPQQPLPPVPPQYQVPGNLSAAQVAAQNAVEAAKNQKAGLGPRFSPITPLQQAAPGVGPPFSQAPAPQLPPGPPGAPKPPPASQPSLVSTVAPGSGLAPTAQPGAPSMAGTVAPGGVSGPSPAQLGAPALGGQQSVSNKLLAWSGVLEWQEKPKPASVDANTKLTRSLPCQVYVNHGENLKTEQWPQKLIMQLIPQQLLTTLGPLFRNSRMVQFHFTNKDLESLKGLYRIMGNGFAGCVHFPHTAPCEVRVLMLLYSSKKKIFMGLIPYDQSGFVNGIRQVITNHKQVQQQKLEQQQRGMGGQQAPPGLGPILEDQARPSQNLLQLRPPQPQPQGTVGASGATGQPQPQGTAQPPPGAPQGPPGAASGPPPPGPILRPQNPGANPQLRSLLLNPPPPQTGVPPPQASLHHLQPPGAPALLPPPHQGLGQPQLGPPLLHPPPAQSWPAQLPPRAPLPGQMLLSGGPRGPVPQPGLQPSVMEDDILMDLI

[7] = target: T2, 14 kDa phosphohistidine phosphatase (Homo sapiens); test: Inhibition of PHPT1 (unknown origin) assessed as inactivation constant measured up to 100 uM incubated up to 30 mins using DiFMUP as fluorogenic substrate by fluorogenic assay; summary of the method: as §1
[8] = target: T2, 14 kDa phosphohistidine phosphatase (Homo sapiens); test: Time dependent inhibition of PHPT1 (unknown origin) at 20 uM using DiFMUP as fluorogenic substrate preincubated for 15 to 120 mins followed by substrate addition and measured for 30 mins by fluorogenic assay; details: time 45-150 min, TDE = time-dependent effect
[9] = target: T2, 14 kDa phosphohistidine phosphatase (Homo sapiens); test: Reversible inhibition of PHPT1 (unknown origin) at 1 mM using DiFMUP as fluorogenic substrate preincubated for 30 mins followed by substrate addition by dialysis method
Summary of the method: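 Reversibility was tested by measuring PHPT1 inhibition in the fluorogenic activity assay before and after dialysis.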

With O=[N+]([O-])c1cc([As](=O)(O)O)ccc1O [ROXARSONE] the IC50 [1] was 80 µM, the inhibition [2] was “Active” and the inhibition [3] was “Active”.

Cc1cc(O)c(C=O)c2c1C(=O)Oc1c(C)c(O)c3c(c1O2)C(O)OC3=O (centres undefined) [NORSTICTIC ACID] was tested, and the IC50 [1] was 7.9 µM, the Ki [4] was 90 µM and the inhibition [5] was “Tde”. The IC50 [6] was 2.3 µM and the Kinact [7] was 1.7 min⁻¹.

COc1cc(C)c2c(c1C=O)Oc1c(c(C)c(O)c3c1C(O)OC3=O)OC2=O (centres undefined) [STICTIC ACID] was tested, and the IC50 [1] was 22 µM and the inhibition [8] was “Tde”.

CC(=O)Nc1cc([As](=O)(O)O)ccc1O [ACETARSONE] was tested, and the IC50 [1] was 100 µM, the inhibition [2] was “Active” and the inhibition [3] was “Active”. The inhibition [9] was “Active”.
